What all share (type): functional
Experiment [1] relates to NCI-H522. Briefly: Growth inhibition of human NCI-H522 cells after 48 hrs by sulforhodamine B assay. Particulars: NCI-H522, 48 h. An outline of the steps: (§1)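 NCI screen panel. Five 10-fold concentrations from 10^-4 to 10^-8 M. Exposure for the last 48 h of a 72 h incubation. Growth estimated by sulforhodamine B protein assay. GI50 is the concentration giving 50% growth inhibition. Where that level was not reached or was exceeded, the value is given as above or below the highest or lowest concentration tested.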
On the technique in general: Sulforhodamine B stains cellular protein and so reports cell mass.

For experiment [2], the system named is NCI-H23. Briefly: Growth inhibition of human NCI-H23 cells after 48 hrs by sulforhodamine B assay. As to conditions: NCI-H23, 48 h. The procedure, abridged:
as §1

Experiment [3] relates to HCC 2998. Briefly: Growth inhibition of human HCC2998 cells after 48 hrs by sulforhodamine B assay. Particulars: HCC 2998, 48 h. An outline of the steps: as §1
Experiment [4] deals with DU-145. In words: Growth inhibition of human DU145 cells after 48 hrs by sulforhodamine B assay. Particulars: DU-145, 48 h. The procedure, abridged:
as §1

The test system of experiment [5] is SF-539. In words: Growth inhibition of human SF539 cells after 48 hrs by sulforhodamine B assay. As to conditions: SF-539, 48 h. An outline of the steps: as §1
The subject of experiment [6] is SK-MEL-2. Briefly: Growth inhibition of human SK-MEL-2 cells after 48 hrs by sulforhodamine B assay. Particulars: SK-MEL-2, 48 h. An outline of the steps:
as §1

Experiment [7] relates to SNB-19. In words: Growth inhibition of human SNB19 cells after 48 hrs by sulforhodamine B assay. As to conditions: SNB-19, 48 h. An outline of the steps: (§2)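 NCI in vitro panel screen. Compounds tested at five 10-fold dilutions, 10^-4 to 10^-8 M. Cells in 96-well plates were exposed for the last 48 h of a 72 h incubation. Viability/growth was read by sulforhodamine B protein assay. GI50 is the concentration giving 50% growth inhibition. Values beyond the tested range are reported as greater or less than the maximum or minimum concentration.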

The test system of experiment [8] is SK-MEL-28. Briefly: Growth inhibition of human SK-MEL-28 cells after 48 hrs by sulforhodamine B assay. Particulars: SK-MEL-28, 48 h. An outline of the steps: as §1
Experiment [9] relates to ACHN. In words: Growth inhibition of human ACHN cells after 48 hrs by sulforhodamine B assay. An outline of the steps:
as §1

Experiment [10] deals with SR. Briefly: Growth inhibition of human SR cells after 48 hrs by sulforhodamine B assay. An outline of the steps:
as §2

In experiment [11] the test system is OVCAR-4. Briefly: Growth inhibition of human OVCAR4 cells after 48 hrs by sulforhodamine B assay. Particulars: OVCAR-4, 48 h. The procedure, abridged: as §1
Experiment [12] concerns HT-29. Briefly: Growth inhibition of human HT-29 cells after 48 hrs by sulforhodamine B assay. As to conditions: HT-29, 48 h. The procedure, abridged: as §1
The subject of experiment [13] is OVCAR-8. Briefly: Growth inhibition of human OVCAR8 cells after 48 hrs by sulforhodamine B assay. As to conditions: OVCAR-8, 48 h. An outline of the steps: as §1
Experiment [14] relates to SK-MEL-5. Briefly: Growth inhibition of human SK-MEL-5 cells after 48 hrs by sulforhodamine B assay. As to conditions: SK-MEL-5, 48 h. An outline of the steps:
as §1

Experiment [15] deals with UO-31. In words: Growth inhibition of human UO31 cells after 48 hrs by sulforhodamine B assay. Particulars: UO-31, 48 h. An outline of the steps: as §2
Experiment [16] relates to HL-60(TB). In words: Growth inhibition of human HL-60(TB) cells after 48 hrs by sulforhodamine B assay. Particulars: HL-60, 48 h. An outline of the steps: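 NCI 60-cell-line screen protocol: cells exposed to compound at five 10-fold dilutions from 10^-4 to 10^-8 M for the last 48 h of a 72 h incubation. Sulforhodamine B protein assay estimated viability/growth. GI50 (50% growth inhibition) derived; where not reached or exceeded, reported as greater or less than the highest or lowest concentration tested.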

A short description of experiment [17]: Growth inhibition of human […] cells after 48 hrs by sulforhodamine B assay. The procedure, abridged:
as §1

The subject of experiment [18] is BT-549. In words: Growth inhibition of human BT549 cells after 48 hrs by sulforhodamine B assay. Particulars: BT-549, 48 h. The procedure, abridged: as §1
Experiment [19] can be described thus: Growth inhibition of human Hs 578T cells after 48 hrs by sulforhodamine B assay. The procedure, abridged: as §1

One may read the GI50 as the concentration giving 50% growth inhibition. Low values mean greater sensitivity of the cells, high ones lower sensitivity of the cells. Regarding `O=C(c1ccco1)N1CCN(C(=O)c2ccco2)C1=S`, the GI50 amounted to 3.1 µM in experiment [1]; 19.5 µM in [2]; 12.4 µM in [3]; 2.7 µM in [4]; 3 µM in [5]; 14.2 µM in experiment [6]. Further, the GI50 in experiment [7] was 25.4 µM; in [8] it was 5.5 µM; in experiment [9] it was 4.7 µM; in experiment [10] it was 1.8 µM; in experiment [11] it was 15.6 µM; in [12], 5 µM. The GI50 in experiment [13] stood at 8.8 µM; in experiment [14], 10.1 µM; in experiment [15], 3.7 µM; in experiment [16] it was 4 µM; in experiment [17], 2 µM; in [18], 4.6 µM. In [19], this compound yielded a GI50 of 6.8 µM.

`O=C(c1cc(Cl)cc(Cl)c1)N1CCN(C(=O)c2cc(Cl)cc(Cl)c2)C1=S`: the GI50 in experiment [1] was found to be 3.7 µM; in experiment [2], 14.8 µM; in experiment [3], 16.7 µM; in experiment [4], 10.5 µM; in experiment [5], 12.8 µM; in experiment [6], 16.1 µM. The GI50 was 19 µM in experiment [7]; 12.2 µM in experiment [8]; 17.4 µM in experiment [9]; 3.3 µM in experiment [10]; 18 µM in experiment [11]; 22.2 µM in experiment [12]. Further, the GI50 in experiment [13] was found to be 15.3 µM; in [14] it was 16.1 µM; in experiment [15] it was 2.3 µM; in experiment [16], 3.3 µM; in [17], 1.5 µM; in experiment [18], 22.4 µM. This compound also had a GI50 in [19] of 21.4 µM.

Regarding `O=C(c1ccc(Cl)c(Cl)c1)N1CCN(C(=O)c2ccc(Cl)c(Cl)c2)C1=S`, the GI50 in experiment [1] is 6.1 µM; in [2], 22 µM; in experiment [3], 19.9 µM; in [4] it was 14.7 µM; in experiment [5] it was 15.1 µM; in experiment [6] it was 18.4 µM. Besides, the GI50 in experiment [7] was 21.4 µM; in experiment [8] it was 30.6 µM; in experiment [9] it was 19.2 µM; in [11] it was 16.8 µM; in [12], 24.2 µM; in experiment [13], 19 µM. The GI50 in experiment [16] is 12.7 µM; in experiment [17], 1.8 µM; in [18], 23.6 µM; in experiment [19] it was 29.1 µM.

For `O=C(c1ccc(Cl)cc1Cl)N1CCN(C(=O)c2ccc(Cl)cc2Cl)C1=S`, the GI50 in experiment [1] turned out to be 18.2 µM; in [2], 19.8 µM; in experiment [3] it was 22 µM; in [4] it was 30.6 µM; in experiment [5], 27.2 µM; in experiment [6], 18.4 µM. For the same compound, the GI50 in experiment [7] worked out at 24.9 µM; in experiment [8] it was 18.4 µM; in experiment [9] it was 21.3 µM; in experiment [11], 25.8 µM; in [12], 20.4 µM; in experiment [13] it was 22.1 µM. Further, the GI50 in experiment [16] stood at 16.6 µM; in experiment [17], 12.9 µM; in experiment [18], 21.1 µM; in experiment [19], 41 µM.

Take `COc1cc(C(=O)N2CCN(C(=O)c3cc(OC)c(OC)c(OC)c3)C2=S)cc(OC)c1OC`: the GI50 in experiment [1] amounted to 3.7 µM; in [2] it was 18.7 µM; in experiment [3], 19 µM; in [4] it was 13.6 µM; in [5], 14.5 µM; in experiment [6] it was 16.3 µM. The GI50 was found to be 18.5 µM in [7]; 17.2 µM in experiment [8]; 17.8 µM in [9]; 16.9 µM in [11]; 22.7 µM in [12]; 21.9 µM in [13]. For the same compound, the GI50 in experiment [15] came to 0.2 µM; in experiment [16], 16 µM; in [17], 3.7 µM; in experiment [18] it was 17.4 µM; in experiment [19] it was 24.7 µM.

For the compound `COc1cc(C(=O)N2CCN(C=O)C2=S)cc(OC)c1OC`, the GI50 in [1] came to 5.8 µM; in [2] it was 25.9 µM; in experiment [3] it was 19.8 µM; in experiment [4], 19.6 µM; in experiment [5], 21.3 µM; in experiment [6], 19.9 µM. Besides, the GI50 in experiment [7] was 28.5 µM; in experiment [8], 29.5 µM; in [9] it was 20.1 µM; in experiment [11], 24.1 µM; in [12], 26.7 µM; in [13], 24 µM. Also, the GI50 is 0.07 µM in experiment [15]; 23.4 µM in experiment [16]; 7.3 µM in [17]; 25 µM in [18]; 27.6 µM in [19].

`O=C(c1cccs1)N1CCN(C(=O)c2cccs2)C1=S`: the GI50 turned out to be 3.8 µM in experiment [1]; 10.6 µM in experiment [2]; 8 µM in experiment [3]; 3.3 µM in [4]; 1.8 µM in [5]; 12.6 µM in experiment [6]. The GI50 was 14.4 µM in experiment [7]; 3.8 µM in experiment [8]; 15 µM in [9]; 3.4 µM in [10]; 18.8 µM in [11]; 11.9 µM in [12]. Further, the GI50 was 5.3 µM in experiment [13]; 4.6 µM in experiment [14]; 2.3 µM in experiment [15]; 2.2 µM in experiment [16]; 1.2 µM in experiment [17]; 10 µM in experiment [18]. Besides, growth in experiment [19] was halved (GI50) at 16.6 µM.

As to `O=CN1CCN(C(=O)c2ccco2)C1=S`, the GI50 in experiment [1] came out at 4 µM; in [2], 16.7 µM; in [3], 13.4 µM; in [4], 2.5 µM; in experiment [5], 2.5 µM; in [6], 16.5 µM. For the same compound, the GI50 in experiment [7] came to 24.6 µM; in experiment [8], 26.2 µM; in experiment [9] it was 6.5 µM; in experiment [10], 2.1 µM; in experiment [11], 18.6 µM; in experiment [12], 7.5 µM. Further, the GI50 in [13] turned out to be 16.8 µM; in [14] it was 12.7 µM; in experiment [15], 4.5 µM; in [16] it was 2.8 µM; in experiment [17], 1.8 µM; in [18], 2.3 µM. The compound further displayed a GI50 in [19] of 11 µM.

Source of the values: ChEMBL document CHEMBL1138555, “N-acylated and N,N'-diacylated imidazolidine-2-thione derivatives and N,N'-diacylated tetrahydropyrimidine-2(1H)-thione analogues: synthesis and antiproliferative activity” (Eur J Med Chem, 2009).
